Assays:
Cannabinoid receptor 1 = Cannabinoid receptor 1 (Rattus norvegicus, UniProt P20272); experiment: Displacement of [3H]CP-55940 from cannabinoid CB1 receptor in Sprague-Dawley rat cerebellar membrane by liquid scintillation spectrometry; design: species or system Cerebellum
How it was run: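 Membranes from cerebella of male Sprague-Dawley rats (200–300 g), homogenized in TME (50 mM Tris-HCl, 1 mM EDTA, 3 mM MgCl₂, pH 7.4), spun 48,000g 30 min at 4 °C, resuspended, stored at −70 °C. Incubated 1 h at 30 °C with radioligand in TME plus 0.5% fatty-acid-free BSA. Filtered on PEI-soaked GF/B and washed; IC50 by nonlinear regression.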

Cannabinoid receptor 2 = Cannabinoid receptor 2 (Homo sapiens, UniProt P34972); experiment: Displacement of [3H]WIN-55212-2 from human recombinant cannabinoid CB2 receptor expressed in CHOK1 cells by liquid scintillation spectrometry; format: cell-based, CHO-K1
Cannabinoid receptor 2, sequence (P34972 whole entry): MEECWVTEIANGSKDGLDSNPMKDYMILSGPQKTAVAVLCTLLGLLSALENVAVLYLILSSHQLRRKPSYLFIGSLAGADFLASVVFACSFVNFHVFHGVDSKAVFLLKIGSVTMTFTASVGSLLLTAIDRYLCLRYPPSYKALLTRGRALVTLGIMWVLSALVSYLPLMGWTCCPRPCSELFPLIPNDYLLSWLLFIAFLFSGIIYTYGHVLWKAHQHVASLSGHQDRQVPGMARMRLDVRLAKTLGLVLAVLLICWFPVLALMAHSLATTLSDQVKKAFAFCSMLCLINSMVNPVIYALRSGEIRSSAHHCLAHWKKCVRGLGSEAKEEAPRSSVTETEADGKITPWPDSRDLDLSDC
How it was run: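 CHO K-1 cells transfected with human CB2; membranes prepared as for brain tissue. Competition with 3 nM [3H]WIN55,212-2 in TME buffer (pH 7.4) with 0.5% fatty-acid-free BSA, 1 h at 30 °C. Filtered on 0.1% PEI-soaked GF/B, washed five times with ice-cold buffer plus 0.1% BSA, and counted by scintillation. IC50 by nonlinear regression.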

CHO-K1 = experiment: Selectivity ratio of IC50 for human recombinant cannabinoid CB2 receptor expressed in CHOK1 cells to IC50 for cannabinoid CB1 receptor in Sprague-Dawley rat cerebellar membrane

Cannabinoid receptor 1, sequence (P20272 whole entry): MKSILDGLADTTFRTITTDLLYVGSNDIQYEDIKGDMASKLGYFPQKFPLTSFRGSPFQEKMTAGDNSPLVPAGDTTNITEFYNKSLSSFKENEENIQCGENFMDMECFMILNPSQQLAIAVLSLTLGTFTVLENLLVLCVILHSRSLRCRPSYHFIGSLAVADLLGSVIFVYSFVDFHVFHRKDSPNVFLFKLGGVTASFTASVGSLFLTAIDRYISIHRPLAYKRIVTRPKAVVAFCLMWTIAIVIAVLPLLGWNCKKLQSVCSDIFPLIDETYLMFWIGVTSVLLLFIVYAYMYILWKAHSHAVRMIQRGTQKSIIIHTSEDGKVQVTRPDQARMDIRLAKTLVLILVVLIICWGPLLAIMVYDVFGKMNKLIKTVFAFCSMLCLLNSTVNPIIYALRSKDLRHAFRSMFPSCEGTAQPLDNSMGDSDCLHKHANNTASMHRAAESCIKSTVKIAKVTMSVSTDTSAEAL

SMILES	IC50 (Cannabinoid receptor 1) [nM]	IC50 (Cannabinoid receptor 2) [nM]	Ratio IC50 (CHO-K1)
CC(=O)CNC(=O)c1c(-c2nnc(C(C)(C)C)o2)nn(-c2ccc(Cl)cc2Cl)c1-c1ccc(Cl)cc1	3.51	–	–
CC(C)NC(=O)c1c(-c2nnc(C(C)(C)C)o2)nn(-c2ccc(Cl)cc2Cl)c1-c1ccc(Cl)cc1	9.31	–	–
CN(C)C(=O)c1c(-c2nnc(C(C)(C)C)o2)nn(-c2ccc(Cl)cc2Cl)c1-c1ccc(Cl)cc1	13.4	–	–
CC(C)(C)c1nnc(-c2nn(-c3ccc(Cl)cc3Cl)c(-c3ccc(Cl)cc3)c2C(=O)NN2CCCCC2)o1	17.2	–	–
CCN(C)C(=O)c1c(-c2nnc(C(C)(C)C)o2)nn(-c2ccc(Cl)cc2Cl)c1-c1ccc(Cl)cc1	11.5	–	–
CCCCNC(=O)c1c(-c2nnc(C(C)(C)C)o2)nn(-c2ccc(Cl)cc2Cl)c1-c1ccc(Cl)cc1	17.8	–	–
CCN(CC)C(=O)c1c(-c2nnc(C(C)(C)C)o2)nn(-c2ccc(Cl)cc2Cl)c1-c1ccc(Cl)cc1	62.1	–	–
CCCNC(=O)c1c(-c2nnc(C(C)(C)C)o2)nn(-c2ccc(Cl)cc2Cl)c1-c1ccc(Cl)cc1	5.72	–	–
CC(C)(C)c1nnc(-c2nn(-c3ccc(Cl)cc3Cl)c(-c3ccc(Cl)cc3)c2C(=O)NC2CCCC2)o1	7.25	–	–
O=C(Nc1ccccc1)c1c(-c2nnc(C3(c4ccc(Cl)cc4)CC3)o2)nn(-c2ccc(Cl)cc2Cl)c1-c1ccc(Br)cc1	1.96	> 10000	> 5100
CC(C)(C)c1nnc(-c2nn(-c3ccc(Cl)cc3Cl)c(-c3ccc(Cl)cc3)c2C(=O)NC2CC2)o1	3.27	–	–
CC(C)(C)c1nnc(-c2nn(-c3ccc(Cl)cc3Cl)c(-c3ccc(Cl)cc3)c2C(=O)N2CCCC2)o1	93.4	–	–

Continued, in another order:

IC50 (Cannabinoid receptor 1) [nM]	IC50 (Cannabinoid receptor 2) [nM]	SMILES	Ratio IC50 (CHO-K1)
23.8	–	CC(C)(C)c1nnc(-c2nn(-c3ccc(Cl)cc3Cl)c(-c3ccc(Cl)cc3)c2C(N)=O)o1	–
1.46	374	CC(C)(C)c1nnc(-c2nn(-c3ccc(Cl)cc3Cl)c(-c3ccc(Br)cc3)c2C(=O)Nc2ccccn2)o1	256
1.47	636	CC(C)(C)c1nnc(-c2nn(-c3ccc(Cl)cc3Cl)c(-c3ccc(Cl)cc3)c2C(=O)Nc2ccccn2)o1	433
18.3	–	CNC(=O)c1c(-c2nnc(C(C)(C)C)o2)nn(-c2ccc(Cl)cc2Cl)c1-c1ccc(Cl)cc1	–
1.35	386	CC(C)(C)c1nnc(-c2nn(-c3ccc(Cl)cc3Cl)c(-c3ccc(Br)cc3)c2C(=O)Nc2ccccc2)o1	286
12.7	–	CCNC(=O)c1c(-c2nnc(C(C)(C)C)o2)nn(-c2ccc(Cl)cc2Cl)c1-c1ccc(Cl)cc1	–
1.66	738	CC(C)(C)c1nnc(-c2nn(-c3ccc(Cl)cc3Cl)c(-c3ccc(Cl)cc3)c2C(=O)Nc2ccccc2)o1	445
